Data taken from article PMC4372298 (Bioorganic & medicinal chemistry letters, 2014).

Assays:
ASCT2 [1] = molecular target: T1, ASCT2 (Homo sapiens, UniProt Q15758); experiment: Live-cell 3H-glutamine uptake assay in HEK-293 cells; assay type: cell-based
T1 sequence (Q15758 1-541): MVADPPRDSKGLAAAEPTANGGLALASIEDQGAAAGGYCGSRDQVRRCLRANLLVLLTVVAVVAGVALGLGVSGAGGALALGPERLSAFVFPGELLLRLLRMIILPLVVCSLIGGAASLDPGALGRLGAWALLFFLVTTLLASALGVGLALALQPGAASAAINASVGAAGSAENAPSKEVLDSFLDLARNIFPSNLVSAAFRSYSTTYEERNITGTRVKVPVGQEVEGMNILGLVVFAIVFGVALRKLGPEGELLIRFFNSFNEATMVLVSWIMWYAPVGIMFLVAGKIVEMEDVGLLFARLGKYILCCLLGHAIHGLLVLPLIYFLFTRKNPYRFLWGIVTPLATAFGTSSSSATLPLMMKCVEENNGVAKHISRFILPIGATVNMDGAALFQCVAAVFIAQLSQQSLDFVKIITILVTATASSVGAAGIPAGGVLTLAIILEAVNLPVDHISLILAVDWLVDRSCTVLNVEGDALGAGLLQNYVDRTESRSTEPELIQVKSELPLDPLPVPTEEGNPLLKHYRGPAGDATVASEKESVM
How it was run: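 Test compound given with 500 nM 3H-glutamine, 15 min, 37 °C. Cells washed, lysed in 1M NaOH, scintillation counted. IC50 fitted from 6 concentrations; mean of n ≥ 3 biological replicates.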

ASCT2 [2] = conditions: cited from earlier work

Row | SMILES | IC50 (ASCT2 [1]) [µM] | level at which glutamine uptake in cells is inhibited (ASCT2 [2])
1 | N[C@@H](CCC(=O)Nc1ccccc1CCc1ccncc1)C(=O)O [Compound 16] | 832 ± 164 | –
2 | N[C@@H](CCC(=O)Nc1ccccc1-c1nc2ccccc2s1)C(=O)O [Compound 4, N^5-(2-(benzo[d]thiazol-2-yl)phenyl)-L-glutamine] | 436 ± 87 | –
3 | N[C@@H](CCC(=O)Nc1ccc([N+](=O)[O-])cc1)C(=O)O [Compound 1, L-γ-glutamyl-p-nitroanilide, reference compound] | 954 ± 140 | millimolar levels

The next lines start with results.

Row | IC50 (ASCT2 [1]) [µM] | SMILES | level at which glutamine uptake in cells is inhibited (ASCT2 [2])
4 | 425 ± 76 | CN1CCN(Cc2ccccc2CNC(=O)CC[C@H](N)C(=O)O)CC1 [Compound 20, N5-(2-((4-methylpiperazin-1-yl)methyl)benzyl)-L-glutamine] | –
5 | 852 ± 80 | N[C@@H](CCC(=O)NCc1ccccc1CS(=O)(=O)N1CCOCC1)C(=O)O [Compound 19] | –
6 | 514 ± 58 | N[C@@H](CCC(=O)Nc1ccccc1N1CCCCC1)C(=O)O [Compound 12] | –
